Results published in ChEMBL document CHEMBL1649585, “Role of the Mycobacterium tuberculosis P55 efflux pump in intrinsic drug resistance, oxidative stress responses, and growth” (2009).
Values after ≈ are worked out from the molar mass of the structure shown. Active and inactive are the calls of the source. The rule behind the calls is not given here. Where a SMILES comes first, the peptide text is derived from it. Bridges are numbered along the chain shown (N, C = ends). [ ]: non-standard residue; d: D form. The star is where a group is joined. Ileψ(thiazoline)Cys = CC[C@H](C)[C@H](N)C1=N[C@H](C(=O)*)CS1; dOrn = NCCC[C@@H](N)C(=O)O

Legend:
[1] = system: Mycobacterium tuberculosis; assay: Antimicrobial activity against Mycobacterium bovis BCG by twofold dilution method; format: functional; conditions: variant bovis BCG
Method in brief: (§1)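 Agar MIC: log-phase cultures diluted to 10^5 cells/ml, 10 µl spotted onto Middlebrook 7H10 plates with serial twofold antibiotic dilutions. Visible growth scored after 21 days at 37°C. Triplicate, repeated at least three times.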

[2] = system: Mycobacterium tuberculosis; assay: Antimicrobial activity against Mycobacterium bovis BCG by resazurine microtiter assay; format: functional; conditions: variant bovis BCG, Urine
Method in brief: (§2)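 Resazurin microdilution in liquid medium: serial twofold compound dilutions, plates incubated 8 days at 37°C, then 2 more days after adding resazurin. MIC read from the indicator. Run in triplicate and repeated at least three times.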

[3] = system: Mycobacterium tuberculosis; assay: Antimicrobial activity against Mycobacterium bovis BCG by resazurine microtiter assay in presence of 1 mg/liter CCCP; format: functional; conditions: variant bovis BCG, Urine
Method in brief: (§3)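 Resazurin microdilution MIC (serial twofold dilutions, 8 days at 37°C plus 2 days after resazurin) run with a fixed subinhibitory level of efflux pump inhibitor (valinomycin, reserpine or CCCP) present throughout. Triplicate, repeated at least three times.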

[4] = system: Mycobacterium tuberculosis; assay: Antimicrobial activity against Mycobacterium bovis BCG harboring pPAZ23 carrying p27-p55 operon by resazurine microtiter assay; format: functional; conditions: variant bovis BCG, Urine; method in brief: as §2
[5] = system: Mycobacterium tuberculosis; assay: Ratio of MIC for wild type Mycobacterium bovis BCG to MIC for Mycobacterium bovis BCG KOP55 harboring inactivated p55 gene; format: functional, variant bovis BCG
[6] = system: Mycobacterium tuberculosis; assay: Ratio of MIC for Mycobacterium bovis BCG harboring pPAZ23 carrying p27-p55 operon to MIC for wild-type Mycobacterium bovis BCG; format: functional, variant bovis BCG
[7] = system: Mycobacterium tuberculosis; assay: Increase in intracellular redox potential in wild-type Mycobacterium bovis BCG assessed as increased accumulation of formazan at 5 mg/liter after 1 hr by MTT assay; format: functional, variant bovis BCG
Method in brief: (§4)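 MTT reduction as an index of intracellular redox potential: cultures at OD600 0.2 treated with drug or solvent for 1 h at 37°C in quadruplicate wells, MTT (2 mg/ml stock) added, 3 h further incubation. Formazan solubilised with 10% SDS, 30 min shaking, absorbance at 600 nm. Repeated at least three independent times.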

[8] = system: Mycobacterium tuberculosis; assay: Effect on intracellular redox potential in wild-type Mycobacterium bovis BCG assessed as accumulation of formazan at 5 mg/liter after 1 hr by MTT assay; format: functional, organism-based; conditions: variant bovis BCG; method in brief: as §4
[9] = system: Mycobacterium tuberculosis; assay: Antimicrobial activity against Mycobacterium bovis BCG harboring pPAZ23 carrying p27-p55 operon by twofold dilution method; format: functional; conditions: variant bovis BCG; method in brief: as §1
[10] = system: Mycobacterium tuberculosis; assay: Ratio of MIC for wild type Mycobacterium bovis BCG to MIC for wild type Mycobacterium bovis BCG in presence of 1 mg/liter CCCP; format: functional, variant bovis BCG
[11] = system: Mycobacterium tuberculosis; assay: Antimicrobial activity against Mycobacterium bovis BCG by resazurine microtiter assay in presence of 0.5 mg/liter reserpine; format: functional; conditions: variant bovis BCG, Urine; method in brief: as §3
[12] = system: Mycobacterium tuberculosis; assay: Antimicrobial activity against Mycobacterium bovis BCG by resazurine microtiter assay in presence of 0.1 mg/liter valinomycin; format: functional; conditions: variant bovis BCG, Urine; method in brief: as §3
[13] = system: Mycobacterium tuberculosis; assay: Decrease in intracellular redox potential in wild-type Mycobacterium bovis BCG assessed as decreased accumulation of formazan at 256 mg/liter after 1 hr by MTT assay; format: functional, variant bovis BCG; design: scale not given: the % may be the effect or the level left; method in brief: as §4

CN(C)CCCN1c2ccccc2Sc2ccc(Cl)cc21 [CHLORPROMAZINE]
MIC [1]: 4 µg/mL (≈ 12.5 µM)

O=[N+]([O-])c1cn2c(n1)OC[C@@H](OCc1ccc(OC(F)(F)F)cc1)C2 [PRETOMANID]
MIC [2]: 0.25 µg/mL (≈ 0.696 µM)

CC[C@H](C)[C@H](N)C1=N[C@H](C(=O)N[C@@H](CC(C)C)C(=O)N[C@H](CCC(=O)O)C(=O)N[C@H](C(=O)N[C@H]2CCCCNC(=O)[C@H](CC(N)=O)NC(=O)[C@@H](CC(=O)O)NC(=O)[C@H](Cc3cnc[nH]3)NC(=O)[C@@H](Cc3ccccc3)NC(=O)[C@H]([C@@H](C)CC)NC(=O)[C@@H](CCCN)NC2=O)[C@@H](C)CC)CS1 [BACITRACIN] ({Ileψ(thiazoline)Cys}-L[dE]IK[dOrn]I[dF]H[dD]N; lactam 4-C)
MIC [3]: > 256 µg/mL
MIC [2]: > 256 µg/mL

CN[C@H](CC(C)C)C(=O)N[C@H]1C(=O)N[C@@H](CC(N)=O)C(=O)N[C@H]2C(=O)N[C@H]3C(=O)N[C@H](C(=O)N[C@H](C(=O)O)c4cc(O)cc(O)c4-c4cc3ccc4O)[C@H](O)c3ccc(c(Cl)c3)Oc3cc2cc(c3O[C@@H]2O[C@H](CO)[C@@H](O)[C@H](O)[C@H]2O[C@H]2C[C@](C)(N)[C@H](O)[C@H](C)O2)Oc2ccc(cc2Cl)[C@H]1O [VANCOMYCIN]
MIC [3]: 4 µg/mL
MIC [2]: 4 µg/mL (≈ 2.76 µM)
MIC [4]: 8 µg/mL (≈ 5.52 µM)
Ratio [5]: 16
Ratio [6]: 2

CC1=CC(=O)c2ccccc2C1=O [MENADIONE]
fold change (FC) [7]: 3.5

N#CC(C#N)=NNc1cccc(Cl)c1 [CARBONYL CYANIDE M-CHLOROPHENYLHYDRAZONE]
MIC [2]: 4 µg/mL (≈ 19.5 µM)

CC(C)[C@@H]1NC(=O)[C@H](C)OC(=O)[C@@H](C(C)C)NC(=O)[C@@H](C(C)C)OC(=O)[C@H](C(C)C)NC(=O)[C@H](C)OC(=O)[C@@H](C(C)C)NC(=O)[C@@H](C(C)C)OC(=O)[C@H](C(C)C)NC(=O)[C@H](C)OC(=O)[C@@H](C(C)C)NC(=O)[C@@H](C(C)C)OC1=O [VALINOMYCIN]
MIC [2]: 0.4 µg/mL (≈ 0.36 µM)

CC(C)/N=c1\cc2n(-c3ccc(Cl)cc3)c3ccccc3nc-2cc1Nc1ccc(Cl)cc1 [CLOFAZIMINE]
Activity [8]: inactive
MIC [9]: 0.1 µg/mL (≈ 0.211 µM)
MIC [1]: 0.1 µg/mL (≈ 0.211 µM)

CC[C@@H](CO)NCCN[C@@H](CC)CO [ETHAMBUTOL]
MIC [2]: 4 µg/mL (≈ 19.6 µM)

Clc1ccc(COC(Cn2ccnc2)c2ccc(Cl)cc2Cl)cc1 (centres undefined) [ECONAZOLE]
Ratio [5]: 4
MIC [9]: 12.8 µg/mL (≈ 33.5 µM)
Ratio [6]: 2
MIC [1]: 6.4 µg/mL (≈ 16.8 µM)

CO[C@H]1/C=C/O[C@@]2(C)Oc3c(C)c(O)c4c(O)c(c(/C=N/N5CCN(C)CC5)c(O)c4c3C2=O)NC(=O)/C(C)=C\C=C\[C@H](C)[C@H](O)[C@@H](C)[C@@H](O)[C@@H](C)[C@H](OC(C)=O)[C@@H]1C [RIFAMPIN]
MIC [3]: 0.0008 µg/mL
Ratio [10]: 4
MIC [2]: 0.0032 µg/mL (≈ 0.00389 µM)
MIC [11]: 0.0016 µg/mL
MIC [4]: 0.0032 µg/mL (≈ 0.00389 µM)
MIC [12]: 0.0016 µg/mL

CN(C)C(=O)/N=N/C(=O)N(C)C [DIAMIDE]
Activity [13]: 25%

COC(=O)[C@H]1[C@H]2C[C@@H]3c4[nH]c5cc(OC)ccc5c4CCN3C[C@H]2C[C@@H](OC(=O)c2cc(OC)c(OC)c(OC)c2)[C@@H]1OC [RESERPINE]
MIC [2]: 2 µg/mL (≈ 3.29 µM)

CO[C@@H]1[C@@H](OC(N)=O)[C@@H](O)[C@H](Oc2ccc3c(O)c(NC(=O)c4ccc(O)c(CC=C(C)C)c4)c(=O)oc3c2C)OC1(C)C [NOVOBIOCIN]
MIC [3]: 4 µg/mL
Ratio [10]: 4
MIC [2]: 16 µg/mL (≈ 26.1 µM)
MIC [11]: 8 µg/mL
MIC [12]: 8 µg/mL

Oc1cc(Cl)ccc1Oc1ccc(Cl)cc1Cl [TRICLOSAN]
MIC [1]: 8 µg/mL (≈ 27.6 µM)
